Screening results as filed in PubChem BioAssay.
Diaph act CS – diaphorase activation or chemical reduction counter-screen; Diaphorase/resazurin coupled assay, resorufin fluorescence, 16 min; active compounds read high; 1 = vehicle wells, 0 = NADH-free wells; activation factor at 20 µM; 0.005% of 190,000 active;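 active = diaphorase activity raised at least twofold by the compound at 20 µM; inactive = activation factor below 2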
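Material: Clostridium kluyveri diaphorase, purified enzyme; Quantity: enzyme 0.07 U/mL final; Medium: HEPES pH 7.4 buffer with MgCl2 and Tween 20; Dosing: single compound dose of 20 µM, 1% DMSO final; Schedule: 16 min reaction at room temperature; Measured by: red resorufin fluorescence at 544/590 nm excitation/emission.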
L major viab – reduces viability of Leishmania major promastigotes | resazurin fluorescence viability | inhibition, % at 10 µM | 9% of 200,000 active;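 note: promastigotes grown with compound for 44 hours at 28 °C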
PfGluPho inh – PfG6PD (Plasmodium falciparum) enzyme inhibition | PfGluPho enzyme, NADPH resazurin-diaphorase fluorescence | inhibition, % at 20 µM | 0.78% of 350,000 active | AID 504690;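 active = inhibition reaching at least a set limit at 20 µM in the primary screen, cut at about 59% in these data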;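 note: 0% = DMSO wells with substrate and 100% = DMSO wells lacking glucose-6-phosphate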
Redox H2O2 prof – compounds producing H2O2 with reducing agent – biochemical, NIH compound library profiling, artefact control for MLSCN library redox annotation, primary screen; activation, % at 10 µM; DTT-dependent redox cycling H2O2, phenol red/HRP absorbance; 100% = 100 µM peroxide control, 0% = buffer; 0.03% of 200,000 active;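 active = activation of at least 50% relative to the plate's high and low controls in the primary single-dose screen; inactive = activation below 50%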;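 note: compound incubated with DTT at 0.8 mM final as the reducing agent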
G6PDH counter – inhibits Leuconostoc G6PDH, flagging false hits in G6PDH-based assays; 0.12% of 200,000 active; Purified L. mesenteroides G6PDH, diaphorase/resazurin coupled fluorescence, 45 min; AID 1020; inhibition, % at 5 µM
Diaph inh CS – diaphorase inhibition or chemical oxidation counter-screen; inhibition, % at 20 µM; diaphorase resazurin-to-resorufin fluorescence, NADH, 16 min; bacterial (C. kluyveri) enzyme, not human; 0.69% of 190,000 active; AID 1217;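 active = primary screen inhibition at 20 µM above a set limit, cut at about 50% in these data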;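 note: plate controls were DMSO with full reaction for no effect and wells lacking NADH for full effect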
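Test system: Clostridium kluyveri diaphorase enzyme / Quantity: diaphorase at 0.14 U/mL in enzyme working solution / Incubation: 16-min room-temperature incubation before reading / Benchmarks: NADH-free wells as positive control, DMSO-only neutral wells / Signal: resorufin fluorescence 544/590 nm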
PfG6PD confirm – confirmation of Plasmodium falciparum G6PD inhibitors; shares compounds with PfGluPho inh; recombinant PfGluPho, NADPH-diaphorase-resazurin fluorescence; inhibition, % at 20 µM; 34% of 2,400 active; AID 504753;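 active = inhibition of at least 50% at 20 µM in any single replicate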;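 note: 0% = DMSO with substrate and 100% = DMSO lacking glucose-6-phosphate substrate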
Diaph ctr 10uM – diaphorase inhibition or oxidation at 10 uM NADPH. shares compounds with PfGluPho inh. AID 504862. 39% of 820 active. diaphorase-coupled resazurin reduction, fluorescence, NADPH 10 uM. inhibition, % at 20 µM;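 active = average inhibition reaching 50% or more with the compound at 20 µM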;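 note: resorufin red fluorescence formed as diaphorase reduces resazurin using NADPH; 0% = DMSO with enzyme and 100% = DMSO without enzyme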
Diaph ctr 30uM – counter-screen for P. falciparum G6PD inhibitors: diaphorase inhibitors, oxidizers | shares compounds with PfGluPho inh | Diaphorase/resazurin coupled assay, resorufin fluorescence, 30 uM NADPH | inhibition, % at 20 µM | AID 504863 | 29% of 820 active;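 active = inhibition averaging 50% or more, tested at 20 µM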;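 note: 0% = DMSO with enzyme and 100% = DMSO wells lacking diaphorase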
* hit, by the source's call. Only a selection was taken, and hits are over-represented in it overall. Cut-off read from the data, not from the text of the source, unless noted: active = inhibition above about 50%; inactive = the rest.

What do the screens show for `COc1ccc(S(=O)(=O)N2CCOC23CCN(C(=O)c2c(F)cccc2Cl)CC3)cc1`?
PfGluPho inh: -7.5

Results for O=S(=O)(c1cccs1)N1CCCc2cccc(O)c21 ?
Diaph act CS: 0.9; L major viab: 12.7; PfGluPho inh: 93.1*; Redox H2O2 prof: -0.2; G6PDH counter: 14.5; Diaph inh CS: 12.8; PfG6PD confirm: 26.4

Results for COC(=O)CCC(=O)OC1(C)C(=O)C2=CN(C3CC3)C(c3ccc(OC)cc3)=CC2=C(Br)C1=O (stereo not given) ?
PfGluPho inh: 71.7*; PfG6PD confirm: 52.4*; Diaph ctr 10uM: 45.6; Diaph ctr 30uM: 48.7

Results for CC(C)OP(=O)(c1ccc(N(C)C)cc1)C(O)c1ccc(N(C)C)cc1 (stereo not given) ?
PfGluPho inh: 67.8*; PfG6PD confirm: 8.3

What do the screens show for `C=CCn1c(SCC#N)nc2ccccc2c1=O`?
Diaph act CS: 1.1; L major viab: 5.5; PfGluPho inh: -8.8; Redox H2O2 prof: 1.6; G6PDH counter: 2.7; Diaph inh CS: -6.9

What do the screens show for `N#Cc1ccccc1NC(=O)C1CCCO1` (stereo not given)?
PfGluPho inh: 7.0

How did COc1ccc(-c2cn3cc(Cl)ccc3n2)cc1OC do in these assays?
Diaph act CS: 0.9; L major viab: 44.9; PfGluPho inh: 132.9*; Redox H2O2 prof: 2.8; G6PDH counter: 8.9; Diaph inh CS: 7.8; PfG6PD confirm: 76.9*; Diaph ctr 10uM: 61.6*; Diaph ctr 30uM: 57.3*

What do the screens show for `COc1cc(NCCCn2ccc(NC(=O)OCc3ccccc3)nc2=O)cc(OC)c1OC`?
PfGluPho inh: 79.8*; PfG6PD confirm: 74.1*; Diaph ctr 10uM: -4.1; Diaph ctr 30uM: 4.7

What do the screens show for `CCN(CC)c1ccc(N=C2C(=O)Nc3ccccc32)cc1`?
PfGluPho inh: 68.1*; PfG6PD confirm: 14.6

What do the screens show for `CCOc1ccccc1C(=O)Nc1cc(Cl)ccc1O`?
Diaph act CS: 0.8; L major viab: 79.4*; PfGluPho inh: 67.0*; Redox H2O2 prof: 0.6; G6PDH counter: -36.5; Diaph inh CS: 18.5; PfG6PD confirm: -9.0

How did CC(C)CCNC(=O)c1sc2ccc(S(=O)(=O)N3CCCCC3)cc2c1N do in these assays?
Diaph act CS: 0.7; L major viab: 11.6; PfGluPho inh: 25.1; Redox H2O2 prof: 0.8; G6PDH counter: 16.7; Diaph inh CS: 25.7

Results for CC1CCCC(C)N1C(=O)COC(=O)Cc1c[nH]c2ccccc12 (stereo not given) ?
PfGluPho inh: 6.1

Results for N=C1/C(=C/c2cccn2CCOc2ccccc2)C(=O)N=C2SC=C(c3ccccc3)N12 ?
Diaph act CS: 1; L major viab: 58.6*; PfGluPho inh: 64.7*; Redox H2O2 prof: 0.8; G6PDH counter: -16.2; Diaph inh CS: 0.0; PfG6PD confirm: 8.6

How did CC(C)n1cnc2c(NCc3ccccc3)cc(N[C@H](C)CO)cc21 do in these assays?
PfGluPho inh: 67.1*; PfG6PD confirm: 36.7

How did CCOc1ccc(OCCCCN(C)C)cc1 do in these assays?
Diaph act CS: 0.8; L major viab: 37.6; PfGluPho inh: 8.6; Redox H2O2 prof: -0.4; G6PDH counter: -2.3; Diaph inh CS: 15.0

What do the screens show for `O=C(O)C(Cc1ccccc1)N1C(=O)C=CC1=O` (stereo not given)?
PfGluPho inh: 90.0*; PfG6PD confirm: 84.9*; Diaph ctr 10uM: 18.2; Diaph ctr 30uM: 1.9

Results for CCCCCn1c(-c2ccco2)nc2nc3ccccc3nc21 ?
Diaph act CS: 0.9; L major viab: 7.3; PfGluPho inh: 63.6*; Redox H2O2 prof: -0.5; G6PDH counter: -23.6; Diaph inh CS: 14.1; PfG6PD confirm: 34.3

How did Cn1sc2ccccc2c1=O do in these assays?
PfGluPho inh: 91.4*; PfG6PD confirm: 52.0*; Diaph ctr 10uM: -13.1; Diaph ctr 30uM: 8.3

How did O=S(=O)(Nc1nc2ccccc2nc1N1CCN(c2ccccc2F)CC1)c1ccc(Cl)cc1 do in these assays?
Diaph act CS: 0.8; L major viab: -2.1; PfGluPho inh: -41.8; Redox H2O2 prof: 1.2; G6PDH counter: 10.9; Diaph inh CS: 19.4

How did CCOC(=O)c1c(/N=C/N(C)C)sc(C)c1C do in these assays?
Diaph act CS: 0.9; L major viab: 3.4; PfGluPho inh: 4.7; Redox H2O2 prof: -1.9; G6PDH counter: 0.4; Diaph inh CS: 8.4

How did CC(=O)N(Cc1ccc(F)cc1)C1=C(NCc2ccccc2)C(=O)c2ccccc2C1=O do in these assays?
Diaph act CS: 0.7; L major viab: 100.5*; PfGluPho inh: 70.8*; Redox H2O2 prof: 0.2; G6PDH counter: 51.2*; Diaph inh CS: 33.9; PfG6PD confirm: 45.9

What do the screens show for `CCOc1ccc(CCN2C(=O)c3ccc(C(=O)O)cc3C2=O)cc1OCC`?
PfGluPho inh: -1.0

How did COc1ccccc1C(=O)Nc1ccnn1C1CCN(Cc2ncc[nH]2)CC1 do in these assays?
PfGluPho inh: -8.1

How did CCOc1cc(NC(=O)C2CC2)c(OCC)cc1NC(=O)c1cccc(F)c1 do in these assays?
PfGluPho inh: -9.7

What do the screens show for `CC(CNc1ccccc1O)C(=O)O` (stereo not given)?
Diaph act CS: 0.6; L major viab: -2.0; PfGluPho inh: 93.6*; Redox H2O2 prof: 0.1; G6PDH counter: 41.8; Diaph inh CS: 38.9; PfG6PD confirm: 70.1*; Diaph ctr 10uM: -4.1; Diaph ctr 30uM: 1.0

What do the screens show for `O=C(CSc1nnc(C2CC2)n1-c1ccccc1)N1CCNC1=O`?
PfGluPho inh: -10.8

Results for CN1CCN(CC(O)COCCOc2ccc(Br)cc2)CC1 (stereo not given) ?
Diaph act CS: 1; L major viab: -8.3; PfGluPho inh: 13.0; Redox H2O2 prof: 0.0; G6PDH counter: -5.2; Diaph inh CS: 1.8

How did Cc1ccc(Nc2nnc(SCC(=O)c3ccc(O)cc3O)s2)cc1 do in these assays?
PfGluPho inh: 68.2*; PfG6PD confirm: 32.6
